# FLuc inh counter – counter-screen for luciferase assay inhibitors: firefly luciferase inhibition; ATPLite firefly luciferase biochemical luminescence, 10 min; 1.5% of 200,000 active; inhibition, % at 10 µM;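 active means inhibition above about 50% when tested at 10 µM, limit read from the data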
# Target sequence (P08659 whole entry, looked up): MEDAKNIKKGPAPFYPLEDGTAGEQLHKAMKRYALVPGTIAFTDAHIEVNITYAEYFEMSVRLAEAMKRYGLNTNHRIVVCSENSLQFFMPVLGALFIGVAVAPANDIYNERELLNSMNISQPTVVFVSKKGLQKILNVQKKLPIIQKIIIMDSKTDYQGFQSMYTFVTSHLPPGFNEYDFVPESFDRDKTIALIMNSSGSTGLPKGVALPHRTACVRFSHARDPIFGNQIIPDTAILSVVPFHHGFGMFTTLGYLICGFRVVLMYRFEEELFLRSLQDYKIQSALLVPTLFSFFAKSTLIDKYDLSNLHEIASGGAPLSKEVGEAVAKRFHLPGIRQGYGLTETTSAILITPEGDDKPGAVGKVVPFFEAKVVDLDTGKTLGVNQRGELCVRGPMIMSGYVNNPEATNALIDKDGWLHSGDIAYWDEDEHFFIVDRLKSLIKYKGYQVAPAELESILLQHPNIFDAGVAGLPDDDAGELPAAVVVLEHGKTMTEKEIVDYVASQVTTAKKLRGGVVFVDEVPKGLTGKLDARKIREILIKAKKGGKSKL
# TRAIL sens C8 – caspase-8 TRAIL sensitization; NB7+C8 cells + TRAIL, ATPlite viability luminescence; inhibition (viability loss, TRAIL sensitization), % at 10 µM; 1% of 360,000 active;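 active means compounds causing at least 50% loss of cell viability in the single-dose screen, relative to plate controls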
# PPC-1+TRAIL kill – kills PPC-1 cancer cells in the presence of TRAIL; PPC-1 cells + TRAIL, ATPLite viability luminescence; cell killing (% activity), % at 4 µM or 5 µM; 0.41% of 220,000 active;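 active means cell killing above 50% in the first pass at 4 µM, then a duplicate retest at 5 µM averaging 50% or more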;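 further: plate controls were cells with TRAIL plus DMSO for no effect and medium-only wells lacking cells for full effect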
# FLuc act counter – affects firefly luciferase, flagging false hits in luciferase stimulation screens | P08659 | ATPlite luciferase biochemical, luminescence, 10 min; 0 = ATP-free wells, 1 = DMSO control | activation factor at 10 µM | 200,000 tested, under 10 active | AID 1027;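 active means luciferase activation factor, scaled between plate controls, of at least 2 with compound at 10 µM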
#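 Assay system: Luciferase/luciferin detection reagent, cell-free biochemical luciferase assay / Also added: ATP substrate / Schedule: 10 min at ambient temperature / Measured by: luminescence measurement of luciferase light output / Benchmarks: low control with PBS replacing ATP, high control enzyme plus ATP without compound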
# An asterisk follows results filed as active; nt = no result given. An excerpt weighted towards active compounds, which were near 1.5% of everything screened.
SMILES,FLuc inh counter,TRAIL sens C8,PPC-1+TRAIL kill,FLuc act counter
C[C@@H]1CN([C@H](C)CO)S(=O)(=O)c2ccc(Br)cc2O[C@H]1CN(C)C(=O)C1CCCCC1,nt,-12.5,nt,nt
O=C(NCCc1ccccc1)C1CCC(CNc2c(N3CCCCC3)c(=O)c2=O)CC1 (configuration not stated),-10.9,14.1,11.5,1.1
Cc1ccc(C(=O)O/N=C(\N)c2cccnc2)cc1[N+](=O)[O-],74.6*,33.6,16.0,0.3
Cc1ccc(C(=O)/C=C/Nc2cccc([N+](=O)[O-])c2)o1,62.5*,20.7,3.8,0.4
CN(C)c1ccc(N=Nc2ccccc2C(=O)OCC(=O)N2CCCCCC2)cc1,71.8*,54.8*,41.8,0.3
COc1ccc2nc(NC(=O)c3ccccc3O)sc2c1,nt,78.0*,nt,nt
Nc1ccc(-c2ncc(-c3ccccc3)o2)cc1,nt,52.4*,nt,nt
Cc1nn(C)c(C)c1NS(=O)(=O)c1ccccc1Cl,nt,-4.0,nt,nt
O=C(CCc1nnc(-c2ccc(-c3ccccc3)cc2)o1)N1CCCCC1,4.4,-3.0,16.5,1
COc1ccc(C(=O)Nc2cccc(C)c2)cc1,77.2*,47.8,37.2,0.2
COC(=O)[C@H]1C[C@@H](c2ccccc2)[C@H](C)C1(C)C,nt,3.9,nt,nt
CC(C)(C)OC(=O)NCc1ccc(CNC(=O)c2nc[nH]c2C(=O)NCc2ccc(CNC(=O)OC(C)(C)C)cc2)cc1,nt,25.8,nt,nt
CCc1ccc(C(=O)O)cc1,nt,2.4,13.6,nt
Nc1nnc(CCS(=O)(=O)c2ccc(Br)cc2)s1,-0.4,27.0,11.4,1
COc1ccc(-c2cc3c(=O)n(CC(=O)NCCCN4CCC(Cc5ccccc5)CC4)ncn3n2)cc1,nt,82.9*,nt,nt
COc1ccc(C(=O)Nc2ccccc2C(=O)Nc2ccccc2C(=O)O)cc1,nt,58.5*,nt,nt
Cc1ccccc1OCC(=O)Nc1cccc(C(=O)O)c1,59.3*,37.4,35.0,0.4
CN(CC(=O)NCCc1ccc(S(N)(=O)=O)cc1)S(=O)(=O)c1ccc(Br)s1,nt,5.0,nt,nt
COCCNC(=O)C1C(=O)Nc2ccccc2C(=O)N1Cc1ccccc1 (configuration not stated),nt,-12.6,nt,nt
O=[N+]([O-])c1ccc(N=Nc2ccc(O)c3ccccc23)cc1,nt,62.6*,nt,nt
O=C(O)C(C(=O)/C=C/c1ccco1)=C1SCCS1,0.8,-6.4,-33.4,1
COc1cccc(/C=N/N2CCOCC2)c1O,62.9*,21.6,15.6,0.4
CCOC(=O)c1c(N2CCN(c3ccccc3)CC2)cc(C)nc1C,nt,2.4,nt,nt
C=CCN1C2CCCC1CC(NC(=O)Nc1cc(C)cc(C)c1)C2 (configuration not stated),2.6,0.2,6.8,1
CC1=NNC(=O)/C1=C\c1cn(-c2ccccc2)nc1-c1ccc(Cl)cc1,-8.8,87.1*,1.7,1.1
SMILES,FLuc inh counter,TRAIL sens C8,PPC-1+TRAIL kill,FLuc act counter
OC(CSc1ccc(F)cc1)CN1CCN(c2ccccc2)CC1 (configuration not stated),-1.1,3.8,15.8,1
Cn1c(=N)n(CC(=O)c2ccc(Br)cc2)c2ccccc21,nt,35.1,nt,nt
COc1ccc(NC(=O)c2ccc(OC(F)F)cc2)cc1Cl,51.6*,42.0,36.8,0.5
Cc1cccc(C(=O)N[C@H](C(=O)OCC(=O)NC2CCS(=O)(=O)C2)C(C)C)c1 (some centres not stated),-3.2,-11.5,29.8,1
CC(C)(C)OC(=O)NCCCCCNC(=O)c1nc[nH]c1C(=O)NCc1ccc(CNC(=O)OC(C)(C)C)cc1,nt,57.5*,nt,nt
COC(=O)c1ccc(N/C=C/C(=O)c2ccccc2)cc1,nt,54.6*,nt,nt
COc1ccc(C2=C(N)c3ccccc3C2=O)cc1,56.6*,47.2,39.2,0.4
COc1ccc(C(=O)NNC(=O)C(=O)Nc2ccc(C)cc2)cc1,nt,12.4,nt,nt
O=[N+]([O-])c1ccc(-c2nc(C(Cl)Cl)c3ccccc3n2)cc1,nt,59.9*,12.3,nt
Cc1ccc(C2=NNC(C(O)C(O)C(O)C(C)O)S2)cc1 (configuration not stated),2.8,8.0,23.4,1
Cc1ccnc(NC(=O)CNC(=O)c2cccs2)c1,nt,16.9,nt,nt
COc1ccc(C(=O)NCC(=O)OCC(=O)NCCC2=CCCCC2)cc1,-2.6,-8.0,5.5,1
Cc1cc(NC(=O)C2CCCC2)nc2c1c(=O)oc1ccccc12,-6.1,70.6*,-12.0,1.1
CCc1n[n+](CC(=O)c2ccccc2)c(N)s1,69.5*,58.9*,64.9*,0.3
COc1ccc(-c2cn3cc(C(=O)NN)ccc3n2)cc1,49.6,48.5,38.9,0.5
CSC[C@H]1CN(c2ccccc2)C(=O)[C@@H]1CC(=O)Nc1ccc(Br)cc1,nt,5.7,nt,nt
Cc1nccc(-c2ccc3c(c2)OCO3)n1,1.1,-6.7,18.3,1
NC1=NC(=O)/C(=C\c2cccs2)S1,6.8,0.6,10.7,0.9
O=C(CN(C(=O)c1csnn1)c1cccc2c1CCCC2)NC1CCCC1,-4.2,-6.9,nt,1
Cc1ccc(NC(=S)N2CCC(c3ccccc3)C2)c(Cl)c1 (configuration not stated),73.8*,42.8,35.3,0.3
O=C(NC(=S)Nc1cccnc1Cl)c1ccco1,57.9*,23.0,4.0,0.4
Cc1ccc2nc(NC(=S)NC(=O)c3ccco3)sc2c1,90.0*,81.8*,5.7,0.1
O=C1CC(c2ccccc2)(c2ccccc2)c2ccccc21,nt,-11.4,nt,nt
Cc1cc(O)c(/C=N/Nc2ccccc2)c(=O)o1,51.4*,3.6,25.1,0.5
COCCN1C(=O)c2ccccc2C(C(=O)N2CCN(c3ccccc3)CC2)C1c1ccc(F)cc1 (configuration not stated),-5.4,-9.0,34.2,1.1
SMILES,FLuc inh counter,TRAIL sens C8,PPC-1+TRAIL kill,FLuc act counter
Fc1ccc(Nc2ccc3ccccc3n2)c(F)c1,69.5*,40.1,28.5,0.3
O=c1c2ccccc2oc2ccc(-c3ccc4cc[nH]c4c3)cc12,nt,52.7*,nt,nt
O=C(O)c1ccc2c(=O)n3c(nc2c1)/C(=C/c1ccccc1Br)CC3,nt,4.2,nt,nt
COc1ccccc1-n1c(SC(C)C(=O)NCC2CCCO2)nc2cc(Cl)ccc2c1=O (configuration not stated),nt,-9.0,nt,nt
COc1cc2c(cc1OCc1ccccc1)/C(=C/C(=O)OCc1ccccc1)OC2,nt,-9.6,nt,nt
CC[C@H]1CN2CCc3cc(OC)c(OC)cc3C2C[C@@H]1C[C@H]1NCCc2cc(OC)c(OC)cc21 (some centres not stated),nt,55.8*,nt,nt
CC(C)(C)c1ccc(C(=O)Nc2cccc(C(=O)N3CCOCC3)c2)cc1,nt,63.0*,nt,nt
C=CCNCCCCOc1ccc(Br)cc1C,-6.2,6.3,18.5,1.1
O=C(O)C1(Nc2ccc([N+](=O)[O-])cc2[N+](=O)[O-])CCCC1,nt,-3.6,nt,nt

# High-throughput results deposited in PubChem BioAssay by Sanford-Burnham Center for Chemical Genomics.
